Bioassay records deposited in PubChem by The Scripps Research Institute Molecular Screening Center.
CHRM1 agonist – activates human CHRM1 receptor; AID 588814; 360,000 compounds, 0.33% hits; activation, % at 3 µM; CHO-K1 hM1, Fluo-8 calcium fluorescence, agonist mode; 0% DMSO, 100% acetylcholine EC100;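 active means activation above the run's mean compound activation plus 3 SD, cut at about 16% in these data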;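 further: peak over basal fluorescence ratio within a 140 s kinetic read after compound addition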
Target sequence (P11229 whole entry, looked up): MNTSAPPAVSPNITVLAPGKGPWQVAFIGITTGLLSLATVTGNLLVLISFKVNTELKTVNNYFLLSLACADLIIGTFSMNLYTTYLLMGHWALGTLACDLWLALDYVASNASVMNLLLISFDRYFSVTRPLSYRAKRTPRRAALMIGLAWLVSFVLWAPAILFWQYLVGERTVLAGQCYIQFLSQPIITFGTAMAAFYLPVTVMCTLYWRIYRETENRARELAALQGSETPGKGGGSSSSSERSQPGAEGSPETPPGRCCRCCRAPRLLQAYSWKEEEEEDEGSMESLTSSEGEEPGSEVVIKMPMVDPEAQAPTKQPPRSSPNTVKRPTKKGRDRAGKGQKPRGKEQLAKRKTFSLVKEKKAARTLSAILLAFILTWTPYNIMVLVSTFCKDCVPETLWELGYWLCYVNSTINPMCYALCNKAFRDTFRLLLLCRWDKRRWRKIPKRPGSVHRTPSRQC
CHRM1 PAM – human CHRM1 positive allosteric modulation; AID 588819; activation, % at 3 µM; CHO-K1 hM1, Fluo-8 calcium fluorescence, ACh EC20; 0% = ACh EC20, 100% = maximal ACh; 360,000 compounds, 0.088% hits; in the data active means activation above about 19%, passing the limit was not always enough
TAAR1 agonist – agonists of human TAAR1; Q96RJ0; CHO RD-HGA16 TAAR1, Fluo-8 calcium fluorescence; vehicle wells 0%, saturating PEA agonist 100%; activation, % at 3 µM; 360,000 compounds, 0.99% hits;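 active means activation above the mean activation of all test compounds in the run plus 3 SD, cut at about 38% in these data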
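System: CHO RD-HGA16 cells carrying human TAAR1 plus Gα16; Incubation: 17-24 h seeding, 75 min 37 °C dye, 30 min RT; Measured by: Fluo-8 fluorescence, 5 s baseline then 140 s kinetic read; Control set: DMSO and PEA EC100; Replication: single well for each compound.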
CHRM1 antagonist – antagonists of human M1 muscarinic receptor | CHO-K1 hM1, Fluo-8 calcium fluorescence, ACh EC80 antagonist | inhibition, % at 3 µM | 360,000 compounds, 1.3% hits;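 active means percent inhibition above its own plate's cutoff, namely the mean of that plate's compound wells plus 3 SD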;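 further: peak over basal fluorescence ratio during 140 s after agonist addition; 0% = ACh EC80 plus DMSO and 100% = DMSO alone without agonist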
TAAR1 antagonist – human TAAR1 antagonism. inhibition, % at 3 µM. Q96RJ0. 360,000 compounds, 1.5% hits. CHO RD-HGA16 TAAR1, Fluo-8 calcium fluorescence, antagonist;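 active means inhibition above a per-plate cutoff, the mean inhibition of test compounds on that plate plus 3 SD, cut at about 49% in these data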;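 further: 0% = DMSO plus EC80 beta-PEA response and 100% = DMSO alone without agonist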
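System: CHO RD-HGA16 cells bearing hTAAR1. Reagent: EC80 β-phenethylamine stimulus. Schedule: seeding 17-24 h prior, 75-min 37 °C, 30-min RT dye loading. Signal: Fluo-8 intracellular calcium dye fluorescence, real-time kinetic reads. Read-out: % inhibition from peak post-agonist over basal fluorescence ratio. Benchmarks: vehicle wells and EC80 agonist wells. Replicates: n of 1.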
* = called active by the depositor; . = no result given. Most compounds without a hit are left out; they make up all but 3.4% or so of the library.

SMILES	CHRM1 agonist	CHRM1 PAM	TAAR1 agonist	CHRM1 antagonist	TAAR1 antagonist
Cc1nn(Cc2ccccc2Cl)c(C)c1C(=O)NC1=NCCS1	-3	8	5	-8	-8
CN(C(=O)c1cccc(NC(=O)Cc2ccc(NC(=O)C3CCCN(C(=O)c4ccccc4)C3)cc2)c1)C1CC1 (stereo unspecified)	.	.	3	.	-32
O=C(COC(=O)c1cccs1)Nc1ccccc1	-4	10	0	-11	-1
O=C(O)c1ccc(COc2ccc(CO)cc2Cl)cc1	-4	2	-2	-3	-7
CCC(CC)C(=O)N(C)c1c(C)nc2c(OCC3CCCCC3)cccn12	-8	-1	4	-10	-9
O=C(COc1ccc(-c2ccccc2)cc1)Nc1cccnc1	2	-14	16	39*	33
O=C(Nc1cccc(-c2nc3ccccc3[nH]2)c1)c1cccc(NC(=O)c2ccco2)c1	-3	-14	16	37*	47
Cc1ccc(-c2nn(-c3ccccc3)cc2CN(Cc2ccccc2)C(=O)c2ccco2)o1	-1	-5	8	29	56*
c1ccc(Cn2c(-c3ccccc3)c[n+]3c2SCCC3)cc1	-9	-25	9	98*	-1
CC(C)(C)[C@H]1COC(=O)[C@@H](Cc2ccc(F)cc2)C/C=C\C[C@@H](CC(=O)N[C@@H](CO)Cc2ccccc2)C(=O)N1	-4	-5	22	7	58*
O=C(c1ccc(COc2ccc3ccccc3c2)o1)N1N=C(C(F)F)CC1(O)C(F)F (stereo unspecified)	-5	-21	.	56*	.
CCN(CC)c1ccc(C2C(C(=O)OCCOC)=C(C)NC3=C2C(=O)CCC3)cc1 (stereo unspecified)	-9	-18	2	24	-7
CC(=O)c1cccc(CN2CCN(Cc3ccc(C)cc3)C(CCO)C2)c1 (stereo unspecified)	-9	-20	3	40*	-15
O=C(c1ccco1)N1CCN(c2ccc(Cl)c(Cl)c2)CC1	-3	-14	7	33*	20
CCN(C[C@H]1N[C@@](C)(C(=O)OC)[C@H]2C(=O)N(Cc3ccccc3)C(=O)[C@@H]12)C(=O)c1ccc(C(C)(C)C)cc1	0	-7	11	19	51*
O=C(NNC(=S)NC(=O)c1ccccc1)c1cccnc1	-2	-8	2	17	-17
CC(=O)c1ccc(N2CCN(S(=O)(=O)c3ccc4c(c3)CC(C)N4C(C)=O)CC2)cc1 (stereo unspecified)	2	-13	5	36*	-4
O=C(CSc1nn(-c2ccccc2)c(=S)s1)Nn1cnnc1	-1	3	11	-10	-13
Cc1c(C(=O)Nc2ccccc2)sc2nc(-c3ccccc3)cn12	0	-7	23	3	51*
COc1ccccc1-c1ccc([C@@H]2C[C@H]3[C@H](CON3C)CN2C(=O)c2ccco2)cc1	-3	3	3	-13	-1
CCN(c1ccc(NC(=O)COC(=O)C2CCN(c3ccc(C(F)(F)F)cn3)CC2)cc1)C(C)C	-8	-20	0	35*	-11
Cc1ccccc1OCC(O)CN (stereo unspecified)	-2	7	38*	-21	-17
CCCOc1ccc(OCCN2CCCC(C)C2)cc1 (stereo unspecified)	-7	-23	6	28*	-29
O=C1Nc2c(Cl)cc(Cl)cc2C1=O	16*	3	4	-14	1
C[C@H](c1ccccc1)N1C[C@@H](COCc2ccccc2)Oc2cccc(N3CCCC3)c2S1(=O)=O	.	.	0	.	13
SMILES	CHRM1 agonist	CHRM1 PAM	TAAR1 agonist	CHRM1 antagonist	TAAR1 antagonist
Cc1cccc(NS(=O)(=O)c2cccc(C(=O)NCC(c3ccco3)N3CCCCC3)c2)c1 (stereo unspecified)	-7	-3	6	6	0
COc1cccc(C#Cc2ccc3c(c2)O[C@@H](CN(C)C(=O)c2ccccn2)[C@@H](C)CN([C@H](C)CO)S3(=O)=O)c1	-3	-7	7	3	49*
COc1ccc(-n2sc3ccc(F)cc3c2=O)cc1	8	5	50*	-2	45
CCCCn1nnnc1C(c1cc2ccccc2o1)N(C)Cc1ccccc1 (stereo unspecified)	.	.	3	.	38
COc1cc(NC(=S)N2CCN(C(c3ccccc3)c3ccccc3)CC2)cc(OC)c1	-8	-23	6	30*	7
CC(C)OC(=O)Nc1ccc2c(c1)N(C(=O)N1CCN(C)CC1)c1ccccc1CC2	2	-23	3	78*	-32
O=C(N/N=C/C(Br)=C\c1ccccc1)c1ccc2nc[nH]c2c1	-3	-9	9	13	54*
COc1ccc(/C=N\NC(=O)CCN2CCN(c3ccccc3)CC2)cc1OC	5	10	0	-9	0
O=C1[C@H]2[C@@H](c3ccccc3)N[C@]3(CCCN(Cc4ccc(C(F)(F)F)cc4)C3=O)[C@H]2C(=O)N1Cc1ccccc1	-5	-12	12	16	50*
COc1cccc(C(C)(O)c2nc(-c3cccc(C#N)c3)cs2)c1 (stereo unspecified)	-1	-5	1	16	6
C=CCC1(CC=C)CCCN1C(=O)c1cc(COc2ccc(C)nc2)on1	2	-14	0	55*	22
O=C1CCN(Cc2ccccc2)C(=O)N1	-1	15	1	-11	-5
CCOCCc1nnc(NC(=O)CCc2ccccc2)s1	3	18	3	-12	-5
CC(C(=O)NC1CCCC1)n1c(C2CCCC2)nc2ccccc21 (stereo unspecified)	.	.	0	.	-3
CN(C)S(=O)(=O)c1cccc(NC(=O)c2ccc(COc3ccccc3)cc2)c1	-3	-24	15	39*	77*
C=C1C(=O)CC2=C1[C@](Cc1ccc(F)cc1)(C(=O)OC)N(C(=O)c1ccccc1)C2	.	.	1	.	-2
CC(C)(C)c1ccc(C(=O)N2CCOC23CCCCC3)cc1	12	9	8	12	5
NC1(N2SC(S)=C3CCCC=C32)CCCCC1	.	.	1	.	-15
COc1ccc(CNS(=O)(=O)c2cc(Br)ccc2Br)c(OC)c1	.	.	0	.	-10
CCOC(=O)C1=C(O)c2ccccc2C(=O)/C1=C\c1ccc(CC)cc1	0	-3	.	18	.
